Reference: ChEMBL document CHEMBL1143012, “Synthesis and pharmacological in vitro and in vivo evaluations of novel triazole derivatives as ligands of the ghrelin receptor. 1” (J Med Chem, 2007)

Assays:
[1] = biological target: T1, Growth hormone secretagogue receptor type 1 (Homo sapiens, UniProt Q92847); experiment: Displacement of [125I-His9]ghrelin from human GHS1a receptor expressed in LLC PK1 cells; format: cell-based
Summary of the method: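 Membranes from LLC PK-1 cells transiently electroporated with hGHS-R1a (harvested about 48 h), 10 µg protein, incubated 60 min at 25 °C with 60 pM 125I-His9-ghrelin in Tris pH 7.3/MgCl2/EDTA/bacitracin buffer. Filtered, washed, gamma counted; nonspecific binding with 10 µM ghrelin. Triplicates, at least three experiments.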

[2] = biological target: T1, Growth hormone secretagogue receptor type 1; experiment: Antagonist activity at human GHS1a receptor expressed in CHO cells assessed as inhibition of ghrelin-induced intracellular calcium mobilization; format: functional, cell-based
Summary of the method: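 Calcium flux (Fluo-4AM, ex 485/em 525 nm) in CHO cells transiently expressing hGHS-R1a. Antagonist inhibition curves against 0.1 µM ghrelin give IC50; Kb by Cheng-Prusoff, with Schild analysis of ghrelin EC50 shifts for pA2 and exact Kb. Signal as percentage of 10 µM ghrelin response; duplicates, at least three experiments.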

[3] = biological target: T1, Growth hormone secretagogue receptor type 1; experiment: Activity at human GHS1a receptor expressed in CHO cells assessed as intracellular calcium mobilization relative to 0.1 uM ghrelin; format: functional, cell-based
Rattus norvegicus [4] = experiment: Stimulation of cumulative food intake per 100 g body weight in Sprague-Dawley rat at 160 ug/kg, sc at 6 hrs; format: functional
Summary of the method: (§1)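 Male Sprague-Dawley rats (125-150 g), singly housed and trained, given compound sc alone (cumulative food intake as g/100 g body weight, weighed hourly to 6 h); percentage variation calculated as (compound minus hexarelin 80 µg/kg intake)/hexarelin intake at 6 h. Mean ± SEM, ANOVA with Dunnett's test.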

Rattus norvegicus [5] = experiment: Stimulation of cumulative food intake in Sprague-Dawley rat at 160 ug/kg, sc at 6 hrs relative to 80 ug/kg hexarelin; format: functional; summary of the method: as §1
[6] = biological target: T1, Growth hormone secretagogue receptor type 1; experiment: Agonist activity at human GHS1a receptor expressed in CHO cells assessed as induction of intracellular calcium mobilization; format: functional, cell-based
Summary of the method: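 CHO cells transiently expressing hGHS-R1a via electroporation, Fluo-4AM loaded (1 µM, 1 h, 37 °C), calcium fluorescence read 60 s at ex 485/em 525 nm. EC50 from agonist dose-response curves, response as percentage of maximal signal from 10 µM ghrelin; triplicates, means of at least three experiments.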

T1 sequence (Q92847 whole entry): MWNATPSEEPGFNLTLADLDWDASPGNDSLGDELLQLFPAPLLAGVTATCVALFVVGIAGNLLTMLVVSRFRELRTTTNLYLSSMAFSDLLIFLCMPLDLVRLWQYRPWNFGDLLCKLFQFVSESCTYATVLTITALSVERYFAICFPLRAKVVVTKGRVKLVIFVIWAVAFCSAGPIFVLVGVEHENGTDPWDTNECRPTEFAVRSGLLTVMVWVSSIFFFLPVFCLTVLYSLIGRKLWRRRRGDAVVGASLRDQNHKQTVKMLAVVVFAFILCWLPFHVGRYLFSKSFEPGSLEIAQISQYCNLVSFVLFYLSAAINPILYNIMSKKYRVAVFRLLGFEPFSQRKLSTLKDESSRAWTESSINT

COc1ccc(Cn2c(Cc3ccccc3)nnc2[C@@H](Cc2c[nH]c3ccccc23)NC(=O)C(C)(C)N)c(OC)c1
IC50 [1]: 560 nM
Activity ([2]; filed as antagonist): Antagonist
Activity [3]: 0%

CC(C)(N)C(=O)N[C@H](Cc1c[nH]c2ccccc12)c1nnc(CCc2c[nH]c3ccccc23)n1Cc1ccccc1
IC50 [1]: 15 nM
Activity (Rattus norvegicus [4]): 0.02 g
Activity (Rattus norvegicus [5]): -4%
EC50 [6]: 64 nM

COc1ccccc1Cn1c(CCc2c[nH]c3ccccc23)nnc1[C@@H](Cc1c[nH]c2ccccc12)NC(=O)C(C)(C)N
Activity ([2]; filed as partial agonist): Partial agonist
Activity [3]: 50%

Cc1ccc(Cn2c(CCc3ccccc3)nnc2[C@@H](Cc2c[nH]c3ccccc23)NC(=O)C(C)(C)N)cc1
IC50 [1]: 140 nM
Activity ([6]; filed as partial agonist): Partial agonist
Activity [3]: 19%

CC(C)(N)C(=O)N[C@H](Cc1c[nH]c2ccccc12)c1nnc(CCc2ccccc2)n1Cc1ccco1
IC50 [1]: 420 nM
EC50 [6]: 23 nM
Activity [3]: 97%

CCCCCCn1c(Cc2ccccc2)nnc1[C@@H](Cc1c[nH]c2ccccc12)NC(=O)C(C)(C)N
IC50 [1]: 470 nM
Activity ([6]; filed as partial agonist): Partial agonist
Activity [3]: 67%

COc1ccccc1Cn1c(CCc2ccccc2)nnc1[C@@H](Cc1c[nH]c2ccccc12)NC(=O)C(C)(C)N
Activity (Rattus norvegicus [4]): 0.29 g
Activity (Rattus norvegicus [5]): -57%
EC50 [6]: 98 nM
Activity [3]: 80%

COc1cc(Cn2c(CCc3c[nH]c4ccccc34)nnc2[C@@H](Cc2c[nH]c3ccccc23)NC(=O)C(C)(C)N)cc(OC)c1
IC50 [1]: 150 nM
Activity ([6]; filed as partial agonist): Partial agonist
Activity [3]: 22%

CC(C)(N)C(=O)N[C@H](Cc1c[nH]c2ccccc12)c1nnc(CCc2ccccc2)n1CCc1ccccc1
IC50 [1]: 310 nM
Activity ([6]; filed as partial agonist): Partial agonist
Activity [3]: 63%

CC(C)(N)C(=O)N[C@H](Cc1c[nH]c2ccccc12)c1nnc(CCc2c[nH]c3ccccc23)n1CCc1c[nH]c2ccccc12
IC50 [1]: 150 nM
Activity (Rattus norvegicus [4]): 0.27 g
Activity (Rattus norvegicus [5]): -25%
Activity ([6]; filed as partial agonist): Partial agonist
Activity [3]: 82%

CC(C)(N)C(=O)N[C@H](Cc1c[nH]c2ccccc12)c1nnc(Cc2ccccc2)n1CC(c1ccccc1)c1ccccc1
IC50 [1]: > 1000 nM
Activity ([6]; filed as partial agonist): Partial agonist
Activity [3]: 60%

CC(C)(N)C(=O)N[C@H](Cc1c[nH]c2ccccc12)c1nnc(CCCc2c[nH]c3ccccc23)n1CCc1c[nH]c2ccccc12
IC50 [1]: 14 nM
Activity (Rattus norvegicus [4]): 0.22 g
Activity (Rattus norvegicus [5]): 54%
EC50 [6]: 140 nM
Activity [3]: 85%

CC(C)(N)C(=O)N[C@H](Cc1c[nH]c2ccccc12)c1nnc(CCc2ccccc2)n1Cc1cccs1
IC50 [1]: 570 nM
Activity ([6]; filed as agonist): Agonist
Activity [3]: 91%

COc1cc(Cn2c(CCc3ccccc3)nnc2[C@@H](Cc2c[nH]c3ccccc23)NC(=O)C(C)(C)N)cc(OC)c1
IC50 [1]: > 1000 nM
Activity ([2]; filed as antagonist): Antagonist
Activity [3]: 0%

CC(C)(N)C(=O)N[C@H](Cc1c[nH]c2ccccc12)c1nnc(CCc2c[nH]c3ccccc23)n1CCc1ccccc1
IC50 [1]: 80 nM
Activity ([6]; filed as partial agonist): Partial agonist
Activity [3]: 25%

CC(C)(N)C(=O)N[C@H](Cc1c[nH]c2ccccc12)c1nnc(CCCc2c[nH]c3ccccc23)n1CCc1ccccc1
IC50 [1]: 11 nM
Activity (Rattus norvegicus [4]): 0.75 g
Activity (Rattus norvegicus [5]): -21%
EC50 [6]: 15 nM
Activity [3]: 18%

COc1cccc(Cn2c(CCc3ccccc3)nnc2[C@@H](Cc2c[nH]c3ccccc23)NC(=O)C(C)(C)N)c1
Activity (Rattus norvegicus [4]): 0.01 g
Activity (Rattus norvegicus [5]): -37%
EC50 [6]: 45 nM
Activity [3]: 82%

COc1ccc(Cn2c(CCc3c[nH]c4ccccc34)nnc2[C@@H](Cc2c[nH]c3ccccc23)NC(=O)C(C)(C)N)cc1
Activity (Rattus norvegicus [4]): 0.06 g
Activity (Rattus norvegicus [5]): -31%
Activity [3]: 0%

CCCCCCn1c(CCc2c[nH]c3ccccc23)nnc1[C@@H](Cc1c[nH]c2ccccc12)NC(=O)C(C)(C)N
IC50 [1]: 195 nM
Activity ([6]; filed as partial agonist): Partial agonist
Activity [3]: 62%

COc1ccc(CCn2c(CCc3ccccc3)nnc2[C@@H](Cc2c[nH]c3ccccc23)NC(=O)C(C)(C)N)cc1
IC50 [1]: 550 nM
Activity ([6]; filed as partial agonist): Partial agonist
Activity [3]: 82%

CC(C)(N)C(=O)N[C@H](Cc1c[nH]c2ccccc12)c1nnc(CCc2c[nH]c3ccccc23)n1Cc1ccc(Cl)c(Cl)c1
IC50 [1]: 55 nM
Activity (Rattus norvegicus [4]): 0.41 g
Activity (Rattus norvegicus [5]): -45%
Activity ([6]; filed as partial agonist): Partial agonist
Activity [3]: 28%

Cc1ccc(Cn2c(CCc3c[nH]c4ccccc34)nnc2[C@@H](Cc2c[nH]c3ccccc23)NC(=O)C(C)(C)N)cc1
Activity (Rattus norvegicus [4]): 0.3 g
Activity (Rattus norvegicus [5]): -49%
EC50 [6]: 630 nM
Activity [3]: 69%

CC(C)(N)C(=O)N[C@H](Cc1c[nH]c2ccccc12)c1nnc(Cc2ccccc2)n1Cc1ccc(Cl)c(Cl)c1
IC50 [1]: 520 nM
Activity ([6]; filed as partial agonist): Partial agonist
Activity [3]: 64%

CC(C)(N)C(=O)N[C@H](Cc1c[nH]c2ccccc12)c1nnc(Cc2c[nH]c3ccccc23)n1CCc1ccccc1
IC50 [1]: 300 nM
Activity ([6]; filed as partial agonist): Partial agonist
Activity [3]: 88%

CC(C)(N)C(=O)N[C@H](Cc1c[nH]c2ccccc12)c1nnc(CCc2ccccc2)n1Cc1ccccn1
IC50 [1]: > 1000 nM
Activity ([6]; filed as partial agonist): Partial agonist
Activity [3]: 59%

CC(C)(N)C(=O)N[C@H](Cc1c[nH]c2ccccc12)c1nnc(CCc2ccccc2)n1Cc1ccc(F)cc1
IC50 [1]: 400 nM
Activity ([6]; filed as partial agonist): Partial agonist
Activity [3]: 20%

COc1ccc(Cn2c(CCCc3ccccc3)nnc2[C@@H](Cc2c[nH]c3ccccc23)NC(=O)C(C)(C)N)cc1
Kb [2]: 14 nM
Activity [3]: 0%

Cc1ccc(Cn2c(Cc3ccccc3)nnc2[C@@H](Cc2c[nH]c3ccccc23)NC(=O)C(C)(C)N)cc1
IC50 [1]: 840 nM
Activity ([6]; filed as partial agonist): Partial agonist
Activity [3]: 28%

COc1cc(Cn2c(Cc3ccccc3)nnc2[C@@H](Cc2c[nH]c3ccccc23)NC(=O)C(C)(C)N)cc(OC)c1
IC50 [1]: 110 nM
Activity ([6]; filed as partial agonist): Partial agonist
Activity [3]: 29%

CC(C)(N)C(=O)N[C@H](Cc1c[nH]c2ccccc12)c1nnc(CCc2ccccc2)n1Cc1ccc(Cl)c(Cl)c1
IC50 [1]: 640 nM
Activity ([6]; filed as partial agonist): Partial agonist
Activity [3]: 53%

CC(C)(N)C(=O)N[C@H](Cc1c[nH]c2ccccc12)c1nnc(Cc2ccccc2)n1Cc1ccccn1
IC50 [1]: > 1000 nM
Activity ([6]; filed as partial agonist): Partial agonist
Activity [3]: 78%

CC(C)(N)C(=O)N[C@H](Cc1c[nH]c2ccccc12)c1nnc(CCc2c[nH]c3ccccc23)n1Cc1ccc(Br)cc1
IC50 [1]: 100 nM
Activity ([6]; filed as partial agonist): Partial agonist
Activity [3]: 27%

COc1cccc(Cn2c(CCCc3c[nH]c4ccccc34)nnc2[C@@H](Cc2c[nH]c3ccccc23)NC(=O)C(C)(C)N)c1
IC50 [1]: 22 nM
EC50 [6]: 18 nM
Activity [3]: 66%

Cc1ccc(Cn2c(CCCc3ccccc3)nnc2[C@@H](Cc2c[nH]c3ccccc23)NC(=O)C(C)(C)N)cc1
IC50 [1]: 21 nM
Activity (Rattus norvegicus [4]): 0.74 g
Activity (Rattus norvegicus [5]): -55%
EC50 [6]: 12 nM
Activity [3]: 16%

CC(C)(N)C(=O)N[C@H](Cc1c[nH]c2ccccc12)c1nnc(Cc2ccccc2)n1CCc1ccccc1
IC50 [1]: > 1000 nM
Activity ([6]; filed as partial agonist): Partial agonist
Activity [3]: 85%
